In brackets after ≈: the same amount, converted by molar mass.
Each compound was assayed on Escherichia coli (assay: Antimicrobial activity against Escherichia coli harboring gyrA L83, Y87, parC I80, G84 and parE A458 mutant gene by agar dilution method).

Structure (SMILES) | MIC
COc1c(N2CCNC(C)C2)c(F)cc2c(=O)c(C(=O)O)cn(C3CC3)c12 (stereo unspecified) [GATIFLOXACIN] | 30 µg/mL (≈ 79.9 µM)
O=C(O)c1cn(C2CC2)c2cc(N3CCNCC3)c(F)cc2c1=O [CIPROFLOXACIN] | 300 µg/mL (≈ 905 µM)
C[C@H]1COc2c(N3CCN(C)CC3)c(F)cc3c(=O)c(C(=O)O)cn1c23.C[C@H]1COc2c(N3CCN(C)CC3)c(F)cc3c(=O)c(C(=O)O)cn1c23.O [LEVOFLOXACIN] | 200 µg/mL
CCn1cc(C(=O)O)c(=O)c2cc(F)c(N3CCNCC3)cc21 [NORFLOXACIN] | 1000 µg/mL (≈ 3130 µM)

Each compound was assayed on Escherichia coli (assay: Antimicrobial activity against Escherichia coli K-12 harboring gyrA L83, N87 mutant gene by agar dilution method).
Assay type: functional

Structure (SMILES) | MIC
COc1c(N2CCNC(C)C2)c(F)cc2c(=O)c(C(=O)O)cn(C3CC3)c12 (stereo unspecified) [GATIFLOXACIN] | 10 µg/mL (≈ 26.6 µM)
C[C@H]1COc2c(N3CCN(C)CC3)c(F)cc3c(=O)c(C(=O)O)cn1c23.C[C@H]1COc2c(N3CCN(C)CC3)c(F)cc3c(=O)c(C(=O)O)cn1c23.O [LEVOFLOXACIN] | 10 µg/mL
CCn1cc(C(=O)O)c(=O)c2cc(F)c(N3CCNCC3)cc21 [NORFLOXACIN] | 10 µg/mL (≈ 31.3 µM)

What follows are compounds tested on Escherichia coli (assay: Antimicrobial activity against Escherichia coli […] harboring gyrA L83, N87, parC I80 and parE M464 mutant gene by agar dilution method).
Assay type: functional, K-12
Method in brief: (§1)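 Clinical E. coli isolates, with topoisomerase QRDR genotype (gyrA, gyrB, parC, parE) found by PCR sequencing. MICs for ciprofloxacin, gatifloxacin, levofloxacin and norfloxacin were measured by CLSI agar dilution using a modified dilution scheme. Where the agar dilution MIC was <1 μg/ml, the value came from at least two Etest measurements.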

Structure (SMILES) | MIC
COc1c(N2CCNC(C)C2)c(F)cc2c(=O)c(C(=O)O)cn(C3CC3)c12 (stereo unspecified) [GATIFLOXACIN] | 20 µg/mL (≈ 53.3 µM)
C[C@H]1COc2c(N3CCN(C)CC3)c(F)cc3c(=O)c(C(=O)O)cn1c23.C[C@H]1COc2c(N3CCN(C)CC3)c(F)cc3c(=O)c(C(=O)O)cn1c23.O [LEVOFLOXACIN] | 50 µg/mL
CCn1cc(C(=O)O)c(=O)c2cc(F)c(N3CCNCC3)cc21 [NORFLOXACIN] | 400 µg/mL (≈ 1250 µM)

What follows are compounds tested on Escherichia coli (assay: Antimicrobial activity against Escherichia coli K-12 harboring gyrA L83, Y87 and parC I80, G84 mutant gene by agar dilution method).
Assay type: functional

Structure (SMILES) | MIC
COc1c(N2CCNC(C)C2)c(F)cc2c(=O)c(C(=O)O)cn(C3CC3)c12 (stereo unspecified) [GATIFLOXACIN] | 10 µg/mL (≈ 26.6 µM)
O=C(O)c1cn(C2CC2)c2cc(N3CCNCC3)c(F)cc2c1=O [CIPROFLOXACIN] | 40 µg/mL (≈ 121 µM)
C[C@H]1COc2c(N3CCN(C)CC3)c(F)cc3c(=O)c(C(=O)O)cn1c23.C[C@H]1COc2c(N3CCN(C)CC3)c(F)cc3c(=O)c(C(=O)O)cn1c23.O [LEVOFLOXACIN] | 50 µg/mL
CCn1cc(C(=O)O)c(=O)c2cc(F)c(N3CCNCC3)cc21 [NORFLOXACIN] | 100 µg/mL (≈ 313 µM)

These compounds were tested on Escherichia coli (assay: Antimicrobial activity against Escherichia coli […] harboring gyrA L83, Y87, parC I80 and parE A458 mutant gene by agar dilution method).
Assay type: functional, K-12
Method in brief: as §1

Structure (SMILES) | MIC
COc1c(N2CCNC(C)C2)c(F)cc2c(=O)c(C(=O)O)cn(C3CC3)c12 (stereo unspecified) [GATIFLOXACIN] | 20 µg/mL (≈ 53.3 µM)
C[C@H]1COc2c(N3CCN(C)CC3)c(F)cc3c(=O)c(C(=O)O)cn1c23.C[C@H]1COc2c(N3CCN(C)CC3)c(F)cc3c(=O)c(C(=O)O)cn1c23.O [LEVOFLOXACIN] | 50 µg/mL
CCn1cc(C(=O)O)c(=O)c2cc(F)c(N3CCNCC3)cc21 [NORFLOXACIN] | 300 µg/mL (≈ 939 µM)

These compounds were tested on Escherichia coli (assay: Antimicrobial activity against Escherichia coli K-12 harboring gyrA L83, Y87 and parC K84 mutant gene by agar dilution method).
Assay type: functional

Structure (SMILES) | MIC
COc1c(N2CCNC(C)C2)c(F)cc2c(=O)c(C(=O)O)cn(C3CC3)c12 (stereo unspecified) [GATIFLOXACIN] | 30 µg/mL (≈ 79.9 µM)
O=C(O)c1cn(C2CC2)c2cc(N3CCNCC3)c(F)cc2c1=O [CIPROFLOXACIN] | 500 µg/mL (≈ 1510 µM)
C[C@H]1COc2c(N3CCN(C)CC3)c(F)cc3c(=O)c(C(=O)O)cn1c23.C[C@H]1COc2c(N3CCN(C)CC3)c(F)cc3c(=O)c(C(=O)O)cn1c23.O [LEVOFLOXACIN] | 50 µg/mL
CCn1cc(C(=O)O)c(=O)c2cc(F)c(N3CCNCC3)cc21 [NORFLOXACIN] | 1000 µg/mL (≈ 3130 µM)

These compounds were tested on Escherichia coli (assay: Antimicrobial activity against Escherichia coli K-12 harboring gyrA A83 mutant gene by agar dilution method).
Assay type: functional

Structure (SMILES) | MIC
COc1c(N2CCNC(C)C2)c(F)cc2c(=O)c(C(=O)O)cn(C3CC3)c12 (stereo unspecified) [GATIFLOXACIN] | 0.094 µg/mL (≈ 0.25 µM)
C[C@H]1COc2c(N3CCN(C)CC3)c(F)cc3c(=O)c(C(=O)O)cn1c23.C[C@H]1COc2c(N3CCN(C)CC3)c(F)cc3c(=O)c(C(=O)O)cn1c23.O [LEVOFLOXACIN] | 0.168 µg/mL
CCn1cc(C(=O)O)c(=O)c2cc(F)c(N3CCNCC3)cc21 [NORFLOXACIN] | 0.194 µg/mL (≈ 0.608 µM)

What follows are compounds tested on Escherichia coli (assay: Antimicrobial activity against Escherichia coli K-12 harboring gyrA L83, N87 and parC I80, G84 mutant gene by agar dilution method).
Assay type: functional

Structure (SMILES) | MIC
COc1c(N2CCNC(C)C2)c(F)cc2c(=O)c(C(=O)O)cn(C3CC3)c12 (stereo unspecified) [GATIFLOXACIN] | 10 µg/mL (≈ 26.6 µM)
C[C@H]1COc2c(N3CCN(C)CC3)c(F)cc3c(=O)c(C(=O)O)cn1c23.C[C@H]1COc2c(N3CCN(C)CC3)c(F)cc3c(=O)c(C(=O)O)cn1c23.O [LEVOFLOXACIN] | 50 µg/mL
CCn1cc(C(=O)O)c(=O)c2cc(F)c(N3CCNCC3)cc21 [NORFLOXACIN] | 200 µg/mL (≈ 626 µM)

Each compound was assayed on Escherichia coli (assay: Antimicrobial activity against […] harboring gyrA L83, N87, gyrB T471 and parC I80, G84 mutant gene by agar dilution method).
Assay type: functional, K-12
Method in brief: as §1

Structure (SMILES) | MIC
COc1c(N2CCNC(C)C2)c(F)cc2c(=O)c(C(=O)O)cn(C3CC3)c12 (stereo unspecified) [GATIFLOXACIN] | 20 µg/mL (≈ 53.3 µM)
C[C@H]1COc2c(N3CCN(C)CC3)c(F)cc3c(=O)c(C(=O)O)cn1c23.C[C@H]1COc2c(N3CCN(C)CC3)c(F)cc3c(=O)c(C(=O)O)cn1c23.O [LEVOFLOXACIN] | 30 µg/mL
CCn1cc(C(=O)O)c(=O)c2cc(F)c(N3CCNCC3)cc21 [NORFLOXACIN] | 200 µg/mL (≈ 626 µM)

The compounds below were run on Escherichia coli (assay: Antimicrobial activity against Escherichia coli K-12 harboring gyrA L83, N87 and parC K84 mutant gene by agar dilution method).
Assay type: functional

Structure (SMILES) | MIC
COc1c(N2CCNC(C)C2)c(F)cc2c(=O)c(C(=O)O)cn(C3CC3)c12 (stereo unspecified) [GATIFLOXACIN] | 30 µg/mL (≈ 79.9 µM)
C[C@H]1COc2c(N3CCN(C)CC3)c(F)cc3c(=O)c(C(=O)O)cn1c23.C[C@H]1COc2c(N3CCN(C)CC3)c(F)cc3c(=O)c(C(=O)O)cn1c23.O [LEVOFLOXACIN] | 50 µg/mL
CCn1cc(C(=O)O)c(=O)c2cc(F)c(N3CCNCC3)cc21 [NORFLOXACIN] | 200 µg/mL (≈ 626 µM)

Each compound was assayed on Escherichia coli (assay: Antimicrobial activity against Escherichia coli K-12 harboring gyrA L83, Y87 and parC I80 mutant gene by agar dilution method).
Assay type: functional

Structure (SMILES) | MIC
COc1c(N2CCNC(C)C2)c(F)cc2c(=O)c(C(=O)O)cn(C3CC3)c12 (stereo unspecified) [GATIFLOXACIN] | 10 µg/mL (≈ 26.6 µM)
C[C@H]1COc2c(N3CCN(C)CC3)c(F)cc3c(=O)c(C(=O)O)cn1c23.C[C@H]1COc2c(N3CCN(C)CC3)c(F)cc3c(=O)c(C(=O)O)cn1c23.O [LEVOFLOXACIN] | 10 µg/mL
CCn1cc(C(=O)O)c(=O)c2cc(F)c(N3CCNCC3)cc21 [NORFLOXACIN] | 50 µg/mL (≈ 157 µM)

Each compound was assayed on Escherichia coli (assay: Antimicrobial activity against […] harboring gyrA L83, N87, parC I80 and parE […] mutant gene by agar dilution method).
Assay type: functional, K-12
Method in brief: as §1

Structure (SMILES) | MIC
COc1c(N2CCNC(C)C2)c(F)cc2c(=O)c(C(=O)O)cn(C3CC3)c12 (stereo unspecified) [GATIFLOXACIN] | 10 µg/mL (≈ 26.6 µM)
C[C@H]1COc2c(N3CCN(C)CC3)c(F)cc3c(=O)c(C(=O)O)cn1c23.C[C@H]1COc2c(N3CCN(C)CC3)c(F)cc3c(=O)c(C(=O)O)cn1c23.O [LEVOFLOXACIN] | 20 µg/mL
CCn1cc(C(=O)O)c(=O)c2cc(F)c(N3CCNCC3)cc21 [NORFLOXACIN] | 50 µg/mL (≈ 157 µM)

The compounds below were run on Escherichia coli (assay: Antimicrobial activity against Escherichia coli […] harboring gyrA L83, N87, parC I80, K84 and parE D460 mutant gene by agar dilution method).
Assay type: functional, K-12
Method in brief: as §1

Structure (SMILES) | MIC
COc1c(N2CCNC(C)C2)c(F)cc2c(=O)c(C(=O)O)cn(C3CC3)c12 (stereo unspecified) [GATIFLOXACIN] | 20 µg/mL (≈ 53.3 µM)
O=C(O)c1cn(C2CC2)c2cc(N3CCNCC3)c(F)cc2c1=O [CIPROFLOXACIN] | 200 µg/mL (≈ 604 µM)
C[C@H]1COc2c(N3CCN(C)CC3)c(F)cc3c(=O)c(C(=O)O)cn1c23.C[C@H]1COc2c(N3CCN(C)CC3)c(F)cc3c(=O)c(C(=O)O)cn1c23.O [LEVOFLOXACIN] | 50 µg/mL
CCn1cc(C(=O)O)c(=O)c2cc(F)c(N3CCNCC3)cc21 [NORFLOXACIN] | 400 µg/mL (≈ 1250 µM)

These compounds were tested on Escherichia coli (assay: Antimicrobial activity against Escherichia coli K-12 harboring gyrA L83, N87 and parC I80 mutant gene by agar dilution method).
Assay type: functional

Structure (SMILES) | MIC
COc1c(N2CCNC(C)C2)c(F)cc2c(=O)c(C(=O)O)cn(C3CC3)c12 (stereo unspecified) [GATIFLOXACIN] | 10 µg/mL (≈ 26.6 µM)
C[C@H]1COc2c(N3CCN(C)CC3)c(F)cc3c(=O)c(C(=O)O)cn1c23.C[C@H]1COc2c(N3CCN(C)CC3)c(F)cc3c(=O)c(C(=O)O)cn1c23.O [LEVOFLOXACIN] | 8 µg/mL
CCn1cc(C(=O)O)c(=O)c2cc(F)c(N3CCNCC3)cc21 [NORFLOXACIN] | 10 µg/mL (≈ 31.3 µM)

The compounds below were run on Escherichia coli (assay: Antimicrobial activity against Escherichia coli K-12 harboring gyrA L83, Y87 mutant gene by agar dilution method).
Assay type: functional

Structure (SMILES) | MIC
COc1c(N2CCNC(C)C2)c(F)cc2c(=O)c(C(=O)O)cn(C3CC3)c12 (stereo unspecified) [GATIFLOXACIN] | 0.5 µg/mL (≈ 1.33 µM)
C[C@H]1COc2c(N3CCN(C)CC3)c(F)cc3c(=O)c(C(=O)O)cn1c23.C[C@H]1COc2c(N3CCN(C)CC3)c(F)cc3c(=O)c(C(=O)O)cn1c23.O [LEVOFLOXACIN] | 2 µg/mL
CCn1cc(C(=O)O)c(=O)c2cc(F)c(N3CCNCC3)cc21 [NORFLOXACIN] | 8 µg/mL (≈ 25.1 µM)

What follows are compounds tested on Escherichia coli (assay: Antimicrobial activity against Escherichia coli K-12 harboring by agar dilution method).
Assay type: functional

Structure (SMILES) | MIC
COc1c(N2CCNC(C)C2)c(F)cc2c(=O)c(C(=O)O)cn(C3CC3)c12 (stereo unspecified) [GATIFLOXACIN] | 0.007 µg/mL (≈ 0.0186 µM)
CCn1cc(C(=O)O)c(=O)c2cc(F)c(N3CCNCC3)cc21 [NORFLOXACIN] | 0.023 µg/mL (≈ 0.072 µM)

Source: ChEMBL document CHEMBL1629564, “Mechanisms accounting for fluoroquinolone resistance in Escherichia coli clinical isolates” (2009)
